Test results from ChEMBL document CHEMBL3526053, “Species-dependent uptake of glycylsarcosine but not oseltamivir in Pichia pastoris expressing the rat, mouse, and human intestinal peptide transporter PEPT1” (Drug Metab Dispos, 2012).

Columns and labels:
Assay type in all cases: ADME
[1] = molecular target: T1, Solute carrier family 15 member 1 (Homo sapiens, UniProt P46059); assay: Drug uptake in Pichia pastoris GS115 expressing human recombinant PEPT1 at 5 uM after 30s by dual-channel liquid scintillation counting analysis in presence of valacyclovir relative to control; details: 0.5 min
T1 sequence (P46059 whole entry): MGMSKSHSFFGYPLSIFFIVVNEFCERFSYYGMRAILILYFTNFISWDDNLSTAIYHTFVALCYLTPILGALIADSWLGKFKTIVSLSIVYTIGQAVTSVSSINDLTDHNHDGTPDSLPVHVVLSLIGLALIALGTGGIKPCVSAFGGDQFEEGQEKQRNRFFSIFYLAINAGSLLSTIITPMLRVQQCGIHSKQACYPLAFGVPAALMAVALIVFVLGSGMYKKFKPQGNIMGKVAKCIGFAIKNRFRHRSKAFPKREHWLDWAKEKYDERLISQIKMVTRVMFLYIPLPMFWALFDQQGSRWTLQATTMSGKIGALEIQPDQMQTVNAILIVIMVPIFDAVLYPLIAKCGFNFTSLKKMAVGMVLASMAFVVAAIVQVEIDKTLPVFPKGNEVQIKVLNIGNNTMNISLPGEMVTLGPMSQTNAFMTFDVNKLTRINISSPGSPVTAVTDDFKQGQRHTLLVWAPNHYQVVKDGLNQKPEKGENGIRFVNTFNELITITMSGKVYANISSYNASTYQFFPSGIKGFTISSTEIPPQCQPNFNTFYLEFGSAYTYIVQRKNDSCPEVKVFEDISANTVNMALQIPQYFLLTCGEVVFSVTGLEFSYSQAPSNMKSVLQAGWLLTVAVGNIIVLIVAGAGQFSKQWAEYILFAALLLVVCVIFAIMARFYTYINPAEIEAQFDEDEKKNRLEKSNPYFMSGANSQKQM
In short: (§1)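 [3H]GlySar 5.0 µM final, 30-s uptake at 24°C in 100 mM potassium phosphate pH 6.5, with or without a potential inhibitor at 10 mM. Cells are methanol-induced transformants. Values are vector-subtracted and expressed as percent of buffer control. Mean ± SE (n=3). ANOVA with Dunnett's test.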

[2] = molecular target: T2, Solute carrier family 15 member 1 (Rattus norvegicus, UniProt P51574); assay: Drug uptake in Pichia pastoris GS115 expressing rat recombinant PEPT1 at 5 uM after 30s by dual-channel liquid scintillation counting analysis in presence of cephradine relative to control; details: 0.5 min
T2 sequence (P51574 whole entry): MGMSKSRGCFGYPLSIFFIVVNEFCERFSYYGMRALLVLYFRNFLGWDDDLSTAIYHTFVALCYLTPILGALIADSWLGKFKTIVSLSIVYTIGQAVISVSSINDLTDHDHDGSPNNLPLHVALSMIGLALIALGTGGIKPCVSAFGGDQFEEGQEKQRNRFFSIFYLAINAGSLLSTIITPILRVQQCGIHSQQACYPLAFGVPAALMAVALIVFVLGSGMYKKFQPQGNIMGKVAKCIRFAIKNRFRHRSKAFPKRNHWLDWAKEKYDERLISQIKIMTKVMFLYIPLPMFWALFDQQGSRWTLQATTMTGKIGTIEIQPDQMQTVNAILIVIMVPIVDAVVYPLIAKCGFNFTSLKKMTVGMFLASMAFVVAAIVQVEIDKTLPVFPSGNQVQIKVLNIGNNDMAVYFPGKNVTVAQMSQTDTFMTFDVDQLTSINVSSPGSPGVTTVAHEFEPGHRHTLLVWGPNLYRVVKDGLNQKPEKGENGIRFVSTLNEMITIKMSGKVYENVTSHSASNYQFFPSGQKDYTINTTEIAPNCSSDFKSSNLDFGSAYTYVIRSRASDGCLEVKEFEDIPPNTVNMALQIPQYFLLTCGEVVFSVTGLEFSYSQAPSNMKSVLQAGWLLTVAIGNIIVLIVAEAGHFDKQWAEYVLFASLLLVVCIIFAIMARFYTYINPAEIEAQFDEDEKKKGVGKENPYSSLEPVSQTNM
In short: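 Rat PEPT1 (pPIC3.5K-rPept1) in GS115 His+Mut+ transformant, methanol-induced 20-24 hr in BMMY at 30°C, washed into 100 mM potassium phosphate pH 6.5. [3H]GlySar final 5.0 µM with inhibitor at 10 mM, 30 sec at 24°C. Counts taken by liquid scintillation after 24 hr standing. Values are vector-subtracted and given as % of buffer control. Mean ± SE, n=3.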

[3] = molecular target: T3, Solute carrier family 15 member 1 (Mus musculus, UniProt Q9JIP7); assay: Drug uptake in Pichia pastoris GS115 expressing mouse recombinant PEPT1 at 5 uM after 30s by dual-channel liquid scintillation counting analysis in presence of cefazolin relative to control; details: 0.5 min; in short: as §1
T3 sequence (Q9JIP7 whole entry): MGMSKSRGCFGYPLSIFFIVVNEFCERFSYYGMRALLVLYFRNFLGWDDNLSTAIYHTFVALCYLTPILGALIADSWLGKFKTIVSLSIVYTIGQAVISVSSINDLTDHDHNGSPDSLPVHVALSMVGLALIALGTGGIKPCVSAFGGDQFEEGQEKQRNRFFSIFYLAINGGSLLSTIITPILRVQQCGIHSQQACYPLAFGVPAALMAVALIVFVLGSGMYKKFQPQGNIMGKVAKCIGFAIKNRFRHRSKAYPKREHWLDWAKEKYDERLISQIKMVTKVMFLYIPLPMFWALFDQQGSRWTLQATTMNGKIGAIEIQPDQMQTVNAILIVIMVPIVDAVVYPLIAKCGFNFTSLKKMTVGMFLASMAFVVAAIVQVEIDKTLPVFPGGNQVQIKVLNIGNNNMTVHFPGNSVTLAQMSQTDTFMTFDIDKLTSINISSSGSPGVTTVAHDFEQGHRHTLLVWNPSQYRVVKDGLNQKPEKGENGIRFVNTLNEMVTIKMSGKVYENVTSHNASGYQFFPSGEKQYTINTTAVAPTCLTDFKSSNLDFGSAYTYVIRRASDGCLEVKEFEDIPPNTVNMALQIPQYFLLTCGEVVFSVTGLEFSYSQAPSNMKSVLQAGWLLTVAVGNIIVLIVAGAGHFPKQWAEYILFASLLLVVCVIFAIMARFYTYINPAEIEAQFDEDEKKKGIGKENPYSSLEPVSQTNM

[4] = molecular target: T1, Solute carrier family 15 member 1; assay: Drug uptake in Pichia pastoris GS115 expressing human recombinant PEPT1 at 5 uM after 30s by dual-channel liquid scintillation counting analysis in presence of SITS relative to control; details: 0.5 min; in short: as §1
[5] = molecular target: T1, Solute carrier family 15 member 1; assay: Drug uptake in Pichia pastoris GS115 expressing human recombinant PEPT1 at 5 uM after 30s by dual-channel liquid scintillation counting analysis in presence of elacridar relative to control; details: 0.5 min; in short: as §1
[6] = molecular target: T4, PEPT1 (Homo sapiens, UniProt P46059); assay: Drug uptake in Pichia pastoris GS115 expressing human recombinant PEPT1 at 5 uM after 30s by dual-channel liquid scintillation counting analysis relative to vector control; details: read-out: FC
T4 sequence (P46059 whole entry): T1 sequence (P46059 whole entry)
In short: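 5.0 µM radiolabelled substrate uptake for 30 s at 24°C in pH 6.5 phosphate buffer by induced transformants. Radioactivity is counted by liquid scintillation and normalised to OD600. Results are compared with pPIC3.5K vector-alone cells. Mean ± SE (n=6).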

- Drug uptake [1]: 3.5%
- Drug uptake [2]: 23.4%
- Drug uptake [3]: 87.4%
- Drug uptake [4]: 127%
- Drug uptake [5]: 100%
- uptake ratio at 0.5 min, 5 µM [6]: 23
SMILES: [3H]C(C(=O)O)N(C)C(=O)CN (stereo unspecified)
